Assays:
[1] = biological target: Vascular endothelial growth factor receptor 2 (Homo sapiens, UniProt P35968); experiment: Inhibition of VEGFR2 (unknown origin) using poly (Glu, Tyr) (4:1) as substrate after 30 mins by spectrophotometric analysis
[2] = biological target: Epidermal growth factor receptor (Homo sapiens, UniProt P00533); experiment: Inhibition of EGFR (unknown origin) using poly (Glu, Tyr) (4:1) as substrate after 30 mins by spectrophotometric analysis
U-87 MG = experiment: Ratio of foretinib IC50 to compound IC50 for human U87MG cells; format: functional, U-87MG ATCC
[3] = Ratio of foretinib IC50 to compound IC50 for human H460 cells; format: functional
HT-29 [4] = experiment: Cytotoxicity against human HT-29 cells after 72 hrs by MTT assay; conditions: HT-29, 72 h
A549 = experiment: Cytotoxicity against human A549 cells after 72 hrs by MTT assay; format: functional, cell-based; conditions: A549, 72 h
How it was run: (§1)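 Cells grown in MEM with 10% FBS; about 4 × 10³ cells per well, preincubated 24 h at 37 °C in 5% CO₂, then exposed to compound for 72 h. Each line tested three times; IC50 is mean of three determinations.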

[5] = Cytotoxicity against human U87MG cells after 72 hrs by MTT assay; format: functional, cell-based, U-87MG ATCC; conditions: U-87 MG; how it was run: as §1
[6] = biological target: Mast/stem cell growth factor receptor Kit (Homo sapiens, UniProt P10721); experiment: Inhibition of c-KIT (unknown origin) using poly (Glu, Tyr) (4:1) as substrate after 30 mins by spectrophotometric analysis
Mast/stem cell growth factor receptor Kit, sequence (P10721 whole entry): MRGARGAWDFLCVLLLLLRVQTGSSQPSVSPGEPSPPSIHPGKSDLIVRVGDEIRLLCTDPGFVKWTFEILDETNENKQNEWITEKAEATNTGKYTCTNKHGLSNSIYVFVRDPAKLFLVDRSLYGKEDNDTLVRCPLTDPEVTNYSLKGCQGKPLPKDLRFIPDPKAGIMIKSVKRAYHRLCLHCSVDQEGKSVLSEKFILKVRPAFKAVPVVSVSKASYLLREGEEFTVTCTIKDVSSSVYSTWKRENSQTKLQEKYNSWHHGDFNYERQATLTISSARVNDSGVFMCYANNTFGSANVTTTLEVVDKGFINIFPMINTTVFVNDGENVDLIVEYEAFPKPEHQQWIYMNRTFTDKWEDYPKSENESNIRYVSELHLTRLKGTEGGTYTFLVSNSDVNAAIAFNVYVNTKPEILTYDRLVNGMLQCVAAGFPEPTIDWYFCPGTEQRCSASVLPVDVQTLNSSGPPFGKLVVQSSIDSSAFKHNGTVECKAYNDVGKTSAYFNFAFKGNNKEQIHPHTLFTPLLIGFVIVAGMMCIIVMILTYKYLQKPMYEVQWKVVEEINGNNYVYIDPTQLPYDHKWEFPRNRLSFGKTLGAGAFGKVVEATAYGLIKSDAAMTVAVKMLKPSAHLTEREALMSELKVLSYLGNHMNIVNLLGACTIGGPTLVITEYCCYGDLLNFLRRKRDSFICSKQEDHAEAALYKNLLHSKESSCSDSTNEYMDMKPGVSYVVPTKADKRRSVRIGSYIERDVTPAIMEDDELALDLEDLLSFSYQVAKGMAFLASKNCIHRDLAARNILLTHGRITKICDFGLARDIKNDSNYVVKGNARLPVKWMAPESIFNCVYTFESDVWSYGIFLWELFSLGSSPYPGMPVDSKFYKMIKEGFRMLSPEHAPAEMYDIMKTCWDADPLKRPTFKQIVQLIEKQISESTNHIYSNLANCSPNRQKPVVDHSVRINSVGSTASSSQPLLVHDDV

HT-29 [7] = experiment: Ratio of foretinib IC50 to compound IC50 for human HT-29 cells; format: functional
[8] = Cytotoxicity against human H460 cells after 72 hrs by MTT assay; conditions: NCI-H460, 72 h
[9] = biological target: Platelet-derived growth factor receptor beta (Homo sapiens, UniProt P09619); experiment: Inhibition of PDGFRbeta (unknown origin) using poly (Glu, Tyr) (4:1) as substrate after 30 mins by spectrophotometric analysis
Platelet-derived growth factor receptor beta, sequence (P09619 whole entry): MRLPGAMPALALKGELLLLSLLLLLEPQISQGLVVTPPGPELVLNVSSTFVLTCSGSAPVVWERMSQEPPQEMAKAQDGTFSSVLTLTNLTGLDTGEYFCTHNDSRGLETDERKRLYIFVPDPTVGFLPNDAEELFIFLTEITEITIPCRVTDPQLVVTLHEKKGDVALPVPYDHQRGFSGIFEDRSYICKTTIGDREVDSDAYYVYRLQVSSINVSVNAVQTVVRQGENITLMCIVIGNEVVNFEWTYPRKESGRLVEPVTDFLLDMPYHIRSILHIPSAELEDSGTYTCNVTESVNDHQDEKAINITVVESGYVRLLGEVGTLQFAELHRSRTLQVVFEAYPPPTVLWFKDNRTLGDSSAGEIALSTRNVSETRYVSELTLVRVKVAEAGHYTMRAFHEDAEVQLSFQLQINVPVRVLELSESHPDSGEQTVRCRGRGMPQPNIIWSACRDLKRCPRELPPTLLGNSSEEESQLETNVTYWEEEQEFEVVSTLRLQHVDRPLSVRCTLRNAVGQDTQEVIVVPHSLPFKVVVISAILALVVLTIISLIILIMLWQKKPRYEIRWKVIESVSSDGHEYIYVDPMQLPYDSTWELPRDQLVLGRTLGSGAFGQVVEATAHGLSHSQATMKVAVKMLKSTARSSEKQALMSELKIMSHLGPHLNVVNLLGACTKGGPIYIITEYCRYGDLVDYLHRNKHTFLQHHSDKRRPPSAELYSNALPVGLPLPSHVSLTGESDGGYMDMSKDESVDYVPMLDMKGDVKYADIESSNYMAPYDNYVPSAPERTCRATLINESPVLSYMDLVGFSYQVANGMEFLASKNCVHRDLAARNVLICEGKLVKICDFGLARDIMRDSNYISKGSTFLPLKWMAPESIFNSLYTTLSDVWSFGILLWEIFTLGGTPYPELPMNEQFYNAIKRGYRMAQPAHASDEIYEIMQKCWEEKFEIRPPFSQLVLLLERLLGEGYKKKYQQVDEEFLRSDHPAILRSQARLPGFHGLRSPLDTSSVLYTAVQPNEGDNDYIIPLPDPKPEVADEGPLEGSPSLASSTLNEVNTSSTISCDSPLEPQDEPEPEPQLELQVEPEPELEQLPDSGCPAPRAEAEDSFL

MKN-45 = experiment: Cytotoxicity against human MKN45 cells after 72 hrs by MTT assay; conditions: MKN-45, 72 h
[10] = biological target: T1, Receptor-type tyrosine-protein kinase FLT3 (Homo sapiens, UniProt P36888); experiment: Inhibition of FLT3 (unknown origin) using poly (Glu, Tyr) (4:1) as substrate after 30 mins by spectrophotometric analysis
T1 sequence (P36888 whole entry): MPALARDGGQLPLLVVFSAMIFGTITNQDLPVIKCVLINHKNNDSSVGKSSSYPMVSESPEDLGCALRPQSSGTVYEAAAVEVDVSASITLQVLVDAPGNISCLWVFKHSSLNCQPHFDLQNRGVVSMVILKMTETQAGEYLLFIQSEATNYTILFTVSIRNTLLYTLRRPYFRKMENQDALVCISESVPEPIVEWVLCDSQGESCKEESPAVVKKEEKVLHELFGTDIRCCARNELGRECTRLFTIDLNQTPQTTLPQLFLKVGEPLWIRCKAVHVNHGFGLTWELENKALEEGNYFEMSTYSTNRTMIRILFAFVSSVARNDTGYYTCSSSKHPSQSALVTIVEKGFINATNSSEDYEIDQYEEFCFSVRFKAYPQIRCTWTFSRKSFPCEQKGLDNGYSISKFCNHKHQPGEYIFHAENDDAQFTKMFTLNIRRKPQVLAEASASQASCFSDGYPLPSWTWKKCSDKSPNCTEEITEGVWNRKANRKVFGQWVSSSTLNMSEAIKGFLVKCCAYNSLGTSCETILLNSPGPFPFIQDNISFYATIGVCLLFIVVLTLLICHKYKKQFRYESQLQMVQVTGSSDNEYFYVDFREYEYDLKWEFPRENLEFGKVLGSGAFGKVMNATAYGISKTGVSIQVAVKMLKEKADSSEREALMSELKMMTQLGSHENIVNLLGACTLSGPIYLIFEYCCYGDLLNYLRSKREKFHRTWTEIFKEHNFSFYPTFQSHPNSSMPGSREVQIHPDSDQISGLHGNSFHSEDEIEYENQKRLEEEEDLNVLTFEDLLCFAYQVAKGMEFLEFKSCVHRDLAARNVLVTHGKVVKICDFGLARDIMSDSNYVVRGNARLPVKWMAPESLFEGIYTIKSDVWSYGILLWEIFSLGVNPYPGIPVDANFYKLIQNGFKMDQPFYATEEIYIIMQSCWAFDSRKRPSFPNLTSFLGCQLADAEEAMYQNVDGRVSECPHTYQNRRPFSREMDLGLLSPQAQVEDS

[11] = biological target: Hepatocyte growth factor receptor (Homo sapiens, UniProt P08581); experiment: Inhibition of c-MET (unknown origin) using poly (Glu, Tyr) (4:1) as substrate after 30 mins by spectrophotometric analysis
Hepatocyte growth factor receptor, sequence (P08581 whole entry): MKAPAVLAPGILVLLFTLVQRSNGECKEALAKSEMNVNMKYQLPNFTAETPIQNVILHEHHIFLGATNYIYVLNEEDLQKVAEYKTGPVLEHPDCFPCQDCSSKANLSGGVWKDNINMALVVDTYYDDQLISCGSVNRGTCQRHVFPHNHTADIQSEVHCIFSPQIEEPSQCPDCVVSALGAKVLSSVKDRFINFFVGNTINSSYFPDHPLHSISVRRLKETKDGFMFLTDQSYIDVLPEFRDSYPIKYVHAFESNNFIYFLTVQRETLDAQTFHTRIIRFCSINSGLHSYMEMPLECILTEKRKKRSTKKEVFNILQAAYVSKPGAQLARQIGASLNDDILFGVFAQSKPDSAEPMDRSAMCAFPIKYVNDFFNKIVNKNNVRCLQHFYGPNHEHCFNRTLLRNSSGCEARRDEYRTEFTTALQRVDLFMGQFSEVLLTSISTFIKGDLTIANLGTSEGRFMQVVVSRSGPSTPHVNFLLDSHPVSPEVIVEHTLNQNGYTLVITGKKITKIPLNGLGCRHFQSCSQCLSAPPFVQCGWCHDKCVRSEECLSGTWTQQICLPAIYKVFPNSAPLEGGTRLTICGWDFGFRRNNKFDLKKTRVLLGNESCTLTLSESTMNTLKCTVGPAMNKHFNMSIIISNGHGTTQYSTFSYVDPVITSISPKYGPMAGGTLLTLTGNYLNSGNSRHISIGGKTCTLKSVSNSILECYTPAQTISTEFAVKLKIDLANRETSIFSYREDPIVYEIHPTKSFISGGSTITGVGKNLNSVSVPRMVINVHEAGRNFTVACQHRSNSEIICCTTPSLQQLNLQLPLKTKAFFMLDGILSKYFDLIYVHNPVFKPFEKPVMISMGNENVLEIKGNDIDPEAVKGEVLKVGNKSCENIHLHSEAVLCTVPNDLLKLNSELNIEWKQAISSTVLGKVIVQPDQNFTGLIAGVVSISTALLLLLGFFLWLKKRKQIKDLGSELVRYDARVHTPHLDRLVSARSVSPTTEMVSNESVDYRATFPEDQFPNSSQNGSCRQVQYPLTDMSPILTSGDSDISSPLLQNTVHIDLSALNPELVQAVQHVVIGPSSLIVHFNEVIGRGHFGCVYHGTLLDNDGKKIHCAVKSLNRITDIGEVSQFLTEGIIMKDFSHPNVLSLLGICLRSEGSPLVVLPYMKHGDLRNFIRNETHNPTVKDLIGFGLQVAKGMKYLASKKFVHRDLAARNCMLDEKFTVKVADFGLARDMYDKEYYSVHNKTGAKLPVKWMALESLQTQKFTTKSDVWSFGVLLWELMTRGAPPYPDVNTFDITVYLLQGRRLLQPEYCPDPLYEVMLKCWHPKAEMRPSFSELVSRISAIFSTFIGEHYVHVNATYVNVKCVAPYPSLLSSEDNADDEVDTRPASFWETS

Vascular endothelial growth factor receptor 2, sequence (P35968 whole entry): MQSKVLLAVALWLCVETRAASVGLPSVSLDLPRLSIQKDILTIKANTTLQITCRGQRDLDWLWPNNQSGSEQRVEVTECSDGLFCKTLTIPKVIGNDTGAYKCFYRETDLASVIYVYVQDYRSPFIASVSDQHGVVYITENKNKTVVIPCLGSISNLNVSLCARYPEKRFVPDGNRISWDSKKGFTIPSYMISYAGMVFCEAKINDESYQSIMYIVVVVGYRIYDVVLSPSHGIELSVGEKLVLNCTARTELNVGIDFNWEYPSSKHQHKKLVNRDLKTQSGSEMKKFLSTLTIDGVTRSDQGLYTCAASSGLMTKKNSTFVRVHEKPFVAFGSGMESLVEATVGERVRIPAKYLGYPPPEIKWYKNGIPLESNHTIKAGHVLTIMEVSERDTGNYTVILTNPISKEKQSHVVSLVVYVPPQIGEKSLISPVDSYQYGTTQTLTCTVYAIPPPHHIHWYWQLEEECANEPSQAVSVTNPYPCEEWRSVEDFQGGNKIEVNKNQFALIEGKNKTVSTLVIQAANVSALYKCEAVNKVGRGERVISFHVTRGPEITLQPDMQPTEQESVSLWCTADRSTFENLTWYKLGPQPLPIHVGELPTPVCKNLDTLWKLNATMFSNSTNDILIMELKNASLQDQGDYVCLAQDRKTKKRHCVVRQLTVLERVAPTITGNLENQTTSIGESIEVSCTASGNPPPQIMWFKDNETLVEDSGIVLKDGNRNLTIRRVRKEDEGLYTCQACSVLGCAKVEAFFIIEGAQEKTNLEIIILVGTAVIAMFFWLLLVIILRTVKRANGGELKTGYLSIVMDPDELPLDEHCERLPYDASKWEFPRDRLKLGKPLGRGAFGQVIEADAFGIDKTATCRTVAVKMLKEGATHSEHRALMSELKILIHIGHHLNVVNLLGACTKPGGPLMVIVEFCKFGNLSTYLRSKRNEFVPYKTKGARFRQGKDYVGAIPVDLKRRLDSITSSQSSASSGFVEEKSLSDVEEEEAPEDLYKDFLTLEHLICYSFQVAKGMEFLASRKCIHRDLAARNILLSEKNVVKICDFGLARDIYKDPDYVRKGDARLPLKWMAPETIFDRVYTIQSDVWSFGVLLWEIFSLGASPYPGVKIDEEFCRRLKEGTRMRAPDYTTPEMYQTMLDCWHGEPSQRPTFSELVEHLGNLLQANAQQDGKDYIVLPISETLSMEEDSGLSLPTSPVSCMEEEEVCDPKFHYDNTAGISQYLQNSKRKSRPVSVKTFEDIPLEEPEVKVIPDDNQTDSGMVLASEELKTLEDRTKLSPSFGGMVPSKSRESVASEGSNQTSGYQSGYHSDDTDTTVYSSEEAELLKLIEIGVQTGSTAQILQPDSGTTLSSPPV

IC50 [1]: 532 nM
IC50 [2]: 90 nM
IC50 [6]: 450 nM
IC50 [9]: 1.42 nM
IC50 [10]: 1.08 nM
IC50 [11]: 1.39 nM
SMILES: COc1cc2c(Oc3ccc(NC(=O)c4cc(-c5ccc(C)cc5)ccn4)cc3F)ccnc2cc1OCCCN1CCN(C)CC1
Ratio IC50 (U-87 MG): 1.2
Ratio IC50 [3]: 5.8
IC50 (HT-29 [4]): 26 nM
IC50 (A549): 100 nM
IC50 [5]: 810 nM
Ratio IC50 (HT-29 [7]): 7.3
IC50 [8]: 37 nM
IC50 (MKN-45): 73 nM

Source: ChEMBL document CHEMBL2434847, “Design, synthesis, and structure-activity relationships of novel 6,7-disubstituted-4-phenoxyquinoline derivatives as potential antitumor agents” (Eur J Med Chem, 2013)
